These results are taken from PubChem BioAssay.

One may read the viability as a read-out of living cells in per cent, often relative to untreated cells. In general, inhibition refers to the relative decrease from the control value, in per cent.

Molecules are shown by their SMILES. Calls of active or inactive are those of the source.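 Rule for the calls, unless noted: active = viability at or under a set limit in both replicates, limit being median viability minus 3 SD (cut at about 48% in these data, passing the limit was not always enough); inconclusive = at or under the limit in just one replicate; inactive = at or above the limit in both replicates.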

The nature of assay [1]: Her2 expression decrease, cell viability multiplex – SKBR3 breast tumor cells, AlphaScreen, ATP viability, primary screen (AID 461;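 active = Her2 level under about 52% in both replicate screens, with viability over 70% of control, limit read from the data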;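 for Her2 level: lower value means less Her2 protein in the cells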;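 for viability: percent of carrier control wells set as 100% viability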). The settings on record: SKBR3 Her2 protein level, 18-24 h, measured here: SKBR3 viability, ATP luminescence, at 10 µM.
Assay [2] has as its target Receptor tyrosine-protein kinase erbB-2 (Homo sapiens) (UniProt P04626). The assay is described as above. As to conditions: 18-24 h, at 10 µM, stronger effect = lower value.
The nature of assay [3]: reduced viability of SK-BR-3 breast cancer cells – cell-based, 24 h, human, pilot screen (AID 572;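 active = viability at or below 10% of carrier control in both of two separate runs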;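 note: compound exposure lasted between 18 and 24 h rather than exactly 24 h; 100% = carrier-treated control wells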). As to conditions: SK-BR-3 viability, CellTiter-Glo luminescence, at 10 µM, stronger effect = lower value. A general note: ATP-based viability assays read luminescence as a measure of living cells.
Assay [4] can be described thus: HUVEC growth inhibition – cell-based, human, primary screen (AID 575;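 active = viability at or below 30% in both replicate assays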;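 note: 100% = median of untreated cell wells with 0.1% DMSO on each plate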). The settings on record: HUVEC proliferation, CellTiter-Glo luminescence, 72 h; at 10 µM; stronger effect = lower value. An outline of the steps:
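material = primary HUVEC, no more than 12 passages | input = 1250 cells per well | controls = vehicle and MePR control wells | measured by = CTG luminescence | times = 72 h compound incubation | format = collagen-coated 384-well format | read-out = % viability vs DMSO wells | doses = single 10 µM dose, 0.1% DMSO, from 5x medium stock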

Assay [5] can be described thus: H69AR cell proliferation blockers – human, duplicate replicates, primary screen (AID 580).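 Note: 100% = mean luminescence of untreated wells and 0% = no signal.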 As to conditions: H69AR lung tumor cells viability, ATP luminescence, 72 h; at 10 µM; stronger effect = lower value.
Assay [6] can be described thus: MRP1 drug-resistance reversers in H69AR cells – cell-based, doxorubicin co-treatment, pilot screen (AID 601;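 active = viability loss from added drug above about 55%, and viability with drug at most 40%, in both replicates, limit read from the data, passing the limit was not always enough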). The settings on record: CellTiter-Glo, 72 h, at 10 µM; for differential viability (reversal): stronger effect = higher value.
Assay [7] can be described thus: yeast transport mutant growth inhibition pilot in 384-well plates, post-Golgi transport modulator project (AID 636; in the data active = inhibition above about 31%). The settings on record: absorbance 615 nm, about 18 h, stronger effect = higher value.
Assay [8] can be described thus: growth suppression of yeast trafficking mutant, preliminary HTS, modulators of trafficking downstream of Golgi apparatus project, 1536-format plate, OD 615 nm (AID 637; in the data active = inhibition above about 30%). The settings on record: yeast transport mutant growth, absorbance 615 nm, 18 h; stronger effect = higher value.
The mark [9] stands for this setting: H69AR cells + 2 uM doxorubicin, measured here: viability with 2 uM doxorubicin, stronger effect = lower value.
[10] abbreviates: H69AR cells, compound alone cytotoxicity.

Sequence of Receptor tyrosine-protein kinase erbB-2 (Homo sapiens) (P04626 whole entry, looked up): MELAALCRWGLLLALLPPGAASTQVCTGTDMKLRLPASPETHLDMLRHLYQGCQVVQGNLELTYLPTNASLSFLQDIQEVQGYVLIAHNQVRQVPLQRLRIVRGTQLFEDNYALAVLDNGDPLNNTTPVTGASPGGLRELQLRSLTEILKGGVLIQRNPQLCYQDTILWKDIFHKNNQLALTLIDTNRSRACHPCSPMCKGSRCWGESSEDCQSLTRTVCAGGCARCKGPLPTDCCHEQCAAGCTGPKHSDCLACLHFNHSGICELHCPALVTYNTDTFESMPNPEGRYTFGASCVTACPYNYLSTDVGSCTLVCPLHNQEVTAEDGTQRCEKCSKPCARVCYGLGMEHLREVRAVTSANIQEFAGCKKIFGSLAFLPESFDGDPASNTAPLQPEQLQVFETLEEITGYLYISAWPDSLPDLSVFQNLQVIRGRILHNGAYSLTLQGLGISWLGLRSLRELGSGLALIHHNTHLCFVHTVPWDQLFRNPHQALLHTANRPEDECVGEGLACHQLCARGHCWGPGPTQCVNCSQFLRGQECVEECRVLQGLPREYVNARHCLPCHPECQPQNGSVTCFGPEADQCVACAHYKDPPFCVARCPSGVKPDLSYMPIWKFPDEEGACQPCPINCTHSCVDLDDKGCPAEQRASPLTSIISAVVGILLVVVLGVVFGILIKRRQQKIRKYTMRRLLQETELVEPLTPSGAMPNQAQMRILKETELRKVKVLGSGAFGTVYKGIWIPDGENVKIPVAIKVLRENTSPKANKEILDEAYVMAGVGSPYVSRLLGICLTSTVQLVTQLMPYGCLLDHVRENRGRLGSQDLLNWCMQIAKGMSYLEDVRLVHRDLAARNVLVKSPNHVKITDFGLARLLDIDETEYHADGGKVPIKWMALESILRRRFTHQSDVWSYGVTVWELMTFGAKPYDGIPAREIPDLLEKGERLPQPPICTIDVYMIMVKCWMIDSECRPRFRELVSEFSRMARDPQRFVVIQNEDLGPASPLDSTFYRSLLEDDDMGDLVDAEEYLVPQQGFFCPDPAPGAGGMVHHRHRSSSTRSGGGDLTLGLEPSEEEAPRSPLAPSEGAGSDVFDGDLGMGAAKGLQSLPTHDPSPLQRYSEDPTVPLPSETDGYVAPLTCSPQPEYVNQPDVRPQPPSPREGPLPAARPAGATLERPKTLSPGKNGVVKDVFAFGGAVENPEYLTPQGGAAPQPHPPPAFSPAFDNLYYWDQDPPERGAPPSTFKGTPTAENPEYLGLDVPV

As to `CC(=O)C1=C(C)NC(C)=C(C(C)=O)C1c1cccs1`, the viability was 99% in assay [1]; 99% (inactive) in assay [3]; 84.8% (inactive) in assay [4]; 87% (inactive) in assay [5]; 81.7% in assay [6] (setting [9]); 87% in assay [6] (setting [10]). Besides, in assay [2], the Her2 level is 86% (inactive). Besides, the differential viability (reversal) in assay [6] (H69AR cells + 2 uM doxorubicin) was 5.3% (inactive). Moreover, the inhibition in assay [7] is -2.08% (inactive); in assay [8], -4% (inactive).

On to `CCCC(C)c1nnc(NC(=O)C2CCCO2)s1` (stereo not given), for which the viability is 126% in assay [1]; 126% (inactive) in assay [3]; 95.8% (inactive) in assay [4]; 93.9% (inactive) in assay [5]; 93% in assay [6] (setting [9]); 93.9% in assay [6] (setting [10]). Further, in assay [2], the Her2 level was 91% (inactive). Also, the differential viability (reversal) in assay [6] (H69AR cells + 2 uM doxorubicin) is 0.895% (inactive). Besides, the inhibition was -7.33% (inactive) in assay [7] and -3.06% (inactive) in assay [8].

As for `Cc1occc1C(=O)Nc1ccccc1NC(=O)c1ccoc1C`, the viability in assay [1] is 96.5%; in assay [3], 96.5% (inactive); in assay [4], 90.9% (inactive); in assay [5], 100% (inactive); in assay [6] (setting [9]) it was 92%; in assay [6] (setting [10]) it was 100%. Further, in assay [2], the Her2 level is 101% (inactive). The differential viability (reversal) in assay [6] (H69AR cells + 2 uM doxorubicin) was 8.43% (inactive). For the same compound, the inhibition is -4.67% (inactive) in assay [7] and 0.48% (inactive) in assay [8].

Take `Cc1ccccc1NC(=O)c1c(F)c(F)c(F)c(F)c1F`: the viability in assay [1] is 90.5%; in assay [3], 90.5% (inactive); in assay [4], 103% (inactive); in assay [5], 88.9% (inactive); in assay [6] (setting [9]), 86%; in assay [6] (setting [10]), 88.9%. Further, in assay [2], the Her2 level is 98% (inactive). Moreover, the differential viability (reversal) in assay [6] (H69AR cells + 2 uM doxorubicin) is 2.94% (inactive). For the same compound, the results for the inhibition in assay [7] and in assay [8] were -5.13% (inactive) and 4.1% (inactive), respectively.

In the case of `O=C(CSc1nc2[nH]ncc2c(=O)n1-c1ccccc1Br)NCc1ccco1`, the viability in assay [1] was 100%; in assay [3], 100% (inactive); in assay [4] it was 95% (inactive); in assay [5], 82.9% (inactive); in assay [6] (setting [9]), 77.8%; in assay [6] (setting [10]), 82.9%. Moreover, in assay [2], the Her2 level is 80.5% (inactive). Moreover, the differential viability (reversal) in assay [6] (H69AR cells + 2 uM doxorubicin) was 5.05% (inactive). Also, the inhibition in assay [7] is -4.61% (inactive); in assay [8], -1.77% (inactive).

As to `CCOC(=O)Cn1c(N2CCOCC2)nc2c1c(=O)[nH]c(=O)n2C`, the viability is 106% in assay [1]; 106% (inactive) in assay [3]; 89.7% (inactive) in assay [4]; 88.1% (inactive) in assay [5]; 88.4% in assay [6] (setting [9]); 88.1% in assay [6] (setting [10]). In addition, the Her2 level in assay [2] is 85.5% (inactive). Moreover, the differential viability (reversal) in assay [6] (H69AR cells + 2 uM doxorubicin) was -0.31% (inactive). Also, the inhibition was -3.95% (inactive) in assay [7] and -6.83% (inactive) in assay [8].

`O=C(NCCC1=CCCCC1)c1cc2c(s1)CS(=O)(=O)C2`: the viability is 114% in assay [1]; 114% (inactive) in assay [3]; 85.7% (inactive) in assay [4]; 88.5% (inactive) in assay [5]; 83.8% in assay [6] (setting [9]); 88.5% in assay [6] (setting [10]). In addition, the Her2 level in assay [2] is 93.5% (inactive). In addition, in assay [6] (H69AR cells + 2 uM doxorubicin), the differential viability (reversal) is 4.64% (inactive). Also, the inhibition in assay [7] was -3.77% (inactive); in assay [8] it was -3.28% (inactive).

For the compound `CC(C)(Oc1ccc(Cl)cc1)C(=O)NC1CCSC1=O` (stereo not given), the viability is 101% in assay [1]; 101% (inactive) in assay [3]; 90.3% (inactive) in assay [4]; 114% (inactive) in assay [5]; 94.6% in assay [6] (setting [9]); 114% in assay [6] (setting [10]). For the same compound, in assay [2], the Her2 level was 104% (inactive). The differential viability (reversal) in assay [6] (H69AR cells + 2 uM doxorubicin) was 19.5% (inactive). In addition, the inhibition is 0.27% (inactive) in assay [7] and -9.52% (inactive) in assay [8].

For the compound `COc1ccccc1N1C(=O)CC(Sc2nc(C)cc(C)n2)C1=O` (stereo not given), the viability in assay [1] is 87%; in assay [3], 87% (inactive); in assay [4], 102% (inactive); in assay [5], 83.4% (inactive); in assay [6] (setting [9]), 92.7%; in assay [6] (setting [10]), 83.4%. The Her2 level in assay [2] was 96.5% (inactive). In addition, in assay [6] (H69AR cells + 2 uM doxorubicin), the differential viability (reversal) was -9.3% (inactive). Besides, the inhibition in assay [7] was -5.84% (inactive); in assay [8] it was -7.21% (inactive).

For the compound `Cc1nc(C)c(C(=O)Nc2ccc(C)c(F)c2)o1`, the viability is 92% in assay [1]; 92% (inactive) in assay [3]; 117% (inactive) in assay [4]; 94.8% (inactive) in assay [5]; 79.3% in assay [6] (setting [9]); 94.8% in assay [6] (setting [10]). Further, the Her2 level in assay [2] is 80% (inactive). Moreover, the differential viability (reversal) in assay [6] (H69AR cells + 2 uM doxorubicin) was 15.5% (inactive). Further, the inhibition in assay [7] was -5.54% (inactive); in assay [8], 1% (inactive).

Take `CCOC(=O)N1CCN(C(=O)c2csc3c2CCCCC3)CC1`: the viability in assay [1] is 93.5%; in assay [3], 93.5% (inactive); in assay [4], 94.9% (inactive); in assay [5] it was 90.8% (inactive); in assay [6] (setting [9]), 92.5%; in assay [6] (setting [10]) it was 90.8%. Further, the Her2 level in assay [2] was 112% (inactive). For the same compound, in assay [6] (H69AR cells + 2 uM doxorubicin), the differential viability (reversal) was -1.73% (inactive). For the same compound, the inhibition in assay [7] was 0.51% (inactive); in assay [8], -13.7% (inactive).

Take `COc1ccc(-c2[nH]nc3c2C(c2ccccc2OC(=O)N2CCOCC2)C(C#N)=C(N)O3)cc1` (stereo not given): the viability in assay [1] was 120%; in assay [3], 120% (inactive); in assay [4] it was 96.2% (inactive); in assay [5], 88.9% (inactive); in assay [6] (setting [9]), 87%; in assay [6] (setting [10]), 88.9%. Besides, in assay [2], the Her2 level is 85.5% (inactive). The differential viability (reversal) in assay [6] (H69AR cells + 2 uM doxorubicin) is 1.89% (inactive). Also, the inhibition is -1.58% (inactive) in assay [7] and -1.45% (inactive) in assay [8].

On to `CCOCCCn1c(=S)[nH]c2cc3c(cc2c1=O)OCO3`, for which the viability in assay [1] is 99%; in assay [3], 99% (inactive); in assay [4], 96.3% (inactive); in assay [5], 97.6% (inactive); in assay [6] (setting [9]), 93.4%; in assay [6] (setting [10]), 97.6%. In addition, the Her2 level in assay [2] is 102% (inactive). In addition, the differential viability (reversal) in assay [6] (H69AR cells + 2 uM doxorubicin) was 4.13% (inactive). In addition, the inhibition in assay [7] is -3.38% (inactive); in assay [8], -2.79% (inactive).

`Cc1ccc(S(=O)(=O)Cc2ccc(C(=O)NCc3ccc4c(c3)OCO4)o2)cc1`: the viability in assay [1] is 98%; in assay [3] it was 98% (inactive); in assay [4] it was 84.7% (inactive); in assay [5] it was 94.1% (inactive); in assay [6] (setting [9]), 87.3%; in assay [6] (setting [10]), 94.1%. Also, the Her2 level in assay [2] is 84% (inactive). For the same compound, the differential viability (reversal) in assay [6] (H69AR cells + 2 uM doxorubicin) was 6.79% (inactive). Moreover, the inhibition was -3.29% (inactive) in assay [7] and -4.76% (inactive) in assay [8].

Take `COc1ccc(CCNC(=O)CSc2nncn2N)cc1OC`: the viability in assay [1] is 93.5%; in assay [3], 93.5% (inactive); in assay [4], 109% (inactive); in assay [5] it was 96.4% (inactive); in assay [6] (setting [9]), 88.4%; in assay [6] (setting [10]) it was 96.4%. The Her2 level in assay [2] is 80.5% (inactive). Moreover, the differential viability (reversal) in assay [6] (H69AR cells + 2 uM doxorubicin) was 8% (inactive). Besides, the inhibition is -2.11% (inactive) in assay [7] and -3.5% (inactive) in assay [8].
